Values belong to the compound of their own block, whether it stands above or below them.
Tests used:
[1] = molecular target: Adenosine receptor A2a (Rattus norvegicus) (UniProt P30543); test: Displacement of specific [3H]-CGS- 21680 binding at adenosine A2A receptor in rat striatal membranes.; type: cell membranes; set-up: concentration or dose not given beside the values; settings: Membrane; concentration not given here
[2] = molecular target: T1, Adenosine receptor A1 (Rattus norvegicus) (UniProt P25099); test: Displacement of specific [3H](R)-PIA binding at Adenosine A1 receptor from rat brain membranes; type: cell membranes; set-up: concentration or dose not given beside the values; settings: Membrane; concentration not given here
T1 sequence (whole entry): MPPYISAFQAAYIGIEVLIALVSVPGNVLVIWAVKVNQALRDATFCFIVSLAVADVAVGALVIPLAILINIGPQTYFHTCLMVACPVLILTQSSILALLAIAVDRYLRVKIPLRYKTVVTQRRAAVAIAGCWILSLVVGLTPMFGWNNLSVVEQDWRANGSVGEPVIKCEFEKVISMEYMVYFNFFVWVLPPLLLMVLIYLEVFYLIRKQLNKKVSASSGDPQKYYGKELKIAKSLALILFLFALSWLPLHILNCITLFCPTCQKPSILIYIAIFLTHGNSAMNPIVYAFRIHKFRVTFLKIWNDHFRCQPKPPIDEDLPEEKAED

[3] = molecular target: T2, Adenosine receptor A3 (Homo sapiens) (UniProt P0DMS8); test: Displacement of [125I]AB-MECA binding at human Adenosine A3 receptor at 10e-5 M
T2 sequence (whole entry): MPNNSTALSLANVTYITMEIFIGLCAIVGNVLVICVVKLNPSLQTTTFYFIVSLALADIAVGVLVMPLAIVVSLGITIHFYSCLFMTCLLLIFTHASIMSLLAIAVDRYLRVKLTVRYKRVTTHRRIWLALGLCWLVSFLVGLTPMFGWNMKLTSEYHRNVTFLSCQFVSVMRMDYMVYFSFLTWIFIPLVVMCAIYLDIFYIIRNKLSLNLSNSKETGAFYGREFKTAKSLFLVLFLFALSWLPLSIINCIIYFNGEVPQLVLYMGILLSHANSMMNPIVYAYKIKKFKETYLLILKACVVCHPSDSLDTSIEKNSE
How it was run: (§1)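 Nonspecific binding defined with 100 µM (R)-PIA. Compounds dissolved in DMSO, ≤2% in assay. Stopped by rapid filtration over GF/B filters with three buffer rinses; result given as % specific binding displaced at the stated concentration.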

[4] = molecular target: T1, Adenosine receptor A1 (Rattus norvegicus); test: Displacement of specific [3H](R)-PIA binding at Adenosine A1 receptor from rat brain membranes at the concentration of 10e-4 M; type: cell membranes; settings: Membrane
How it was run: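 [3H](R)-PIA binding to rat cerebral cortex membranes with adenosine deaminase (3 units/mL) present in preparation, 30 min 30 °C preincubation and incubation. Result given as % of specific binding displaced at 10^-4 M.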

[5] = molecular target: Adenosine receptor A2a (Rattus norvegicus) (UniProt P30543); test: Displacement of specific [3H]-CGS- 21680 binding at Adenosine A2A receptor in rat striatal membranes at the concentration of 10e-4 M; type: cell membranes; settings: Membrane
How it was run: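 [3H]CGS 21680 binding to rat striatal membranes, with adenosine deaminase (3 units/mL) during preparation, 30 min 30 °C preincubation and incubation. Reported as % of specific binding displaced at 10^-4 M.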

Adenosine receptor A2a = Adenosine receptor A2a (Rattus norvegicus, UniProt P30543); test: Displacement of specific [3H]-CGS- 21680 binding at Adenosine A2A receptor in rat striatal membranes.; type: cell membranes, Membrane
Sequence of Adenosine receptor A2a (P30543 whole entry): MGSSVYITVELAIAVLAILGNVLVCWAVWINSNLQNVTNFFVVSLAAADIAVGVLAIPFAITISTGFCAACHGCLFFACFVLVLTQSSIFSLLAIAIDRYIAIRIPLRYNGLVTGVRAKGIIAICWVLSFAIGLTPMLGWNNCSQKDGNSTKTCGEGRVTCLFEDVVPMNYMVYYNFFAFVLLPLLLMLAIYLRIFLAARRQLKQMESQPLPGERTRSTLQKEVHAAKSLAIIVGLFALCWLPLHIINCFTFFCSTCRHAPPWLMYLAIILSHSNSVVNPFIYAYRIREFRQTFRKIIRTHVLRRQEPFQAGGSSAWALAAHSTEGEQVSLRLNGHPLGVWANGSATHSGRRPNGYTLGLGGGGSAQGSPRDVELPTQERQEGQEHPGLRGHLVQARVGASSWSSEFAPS

Adenosine receptor A1 = molecular target: T3, Adenosine receptor A1 (Rattus norvegicus, UniProt P25099); test: Displacement of specific [3H](R)-PIA binding at adenosine A1 receptor from rat brain membranes.; type: cell membranes, Membrane
T3 sequence (P25099 whole entry): T1 sequence (whole entry)

Adenosine receptor A3 = molecular target: T4, Adenosine receptor A3 (Homo sapiens, UniProt P0DMS8); test: Displacement of specific [125I]AB-MECA binding at human adenosine A3 receptor.
T4 sequence (P0DMS8 whole entry): T2 sequence (whole entry)

Homo sapiens = species on record: Homo sapiens; test: Selectivity ratio measured as the Ki value of rat A1 receptor to that of hA3 receptor.
[6] = molecular target: T2, Adenosine receptor A3 (Homo sapiens); test: Displacement of [125I]AB-MECA binding at human Adenosine A3 receptor at 10e-7 M; how it was run: as §1

Sequence of Adenosine receptor A2a (Rattus norvegicus) (P30543 whole entry): as above

inhibition [1]: 47%
SMILES: CCNC(=O)C1=C(c2ccccc2)N=C(C)/C(=C(/O)OCC)C1C#Cc1ccccc1 (centres undefined)

Displacement [3]: < 10%
inhibition [1]: 16%
SMILES: CCO/C(O)=C1\C(C)=NC(c2ccccc2)=C(C(=O)O)C1C#Cc1ccccc1 (centres undefined)

inhibition [1]: 33%
SMILES: CCO/C(O)=C1\C(C)=NC(c2ccccc2)=C(C(=O)OCC(OC)c2ccccc2)C1C#Cc1ccccc1 (centres undefined)

inhibition [1]: 27%
SMILES: CCO/C(O)=C1\C(C)=NC(c2ccccc2)=C(C(=O)OC(C)(C)C)C1C#Cc1ccccc1 (centres undefined)

inhibition [1]: 26%
SMILES: CCOC(=O)C1=C(c2ccccc2)N=C(C)/C(=C(/O)OCC)C1C#Cc1ccccc1 (centres undefined)

inhibition [2]: 24%
Displacement [5]: < 10%
SMILES: CCOC(=O)C1=C(c2ccccc2)N=C(C)/C(=C(/O)OCc2ccccc2)C1C#Cc1ccccc1 (centres undefined)

Ki (Adenosine receptor A2a): 44.7 µM
SMILES: CCOC(=O)C1=C(c2ccccc2)N=C(C)/C(=C(/O)OCC)C1c1ccncc1 (centres undefined)

inhibition [1]: 17%
SMILES: CCO/C(O)=C1\C(C)=NC(c2ccccc2)=C(C(=O)SCC)C1C#Cc1ccccc1 (centres undefined)

inhibition [1]: 25%
SMILES: CCOC(=O)C1=C(c2ccccc2)N=C(C)/C(=C(/O)OCC)C1c1ccccn1 (centres undefined)

inhibition [1]: 24%
SMILES: CCOC(=O)C1=C(c2ccccc2)N=C(C)/C(=C(/O)OCC)C1C#Cc1ccc([N+](=O)[O-])cc1 (centres undefined)

inhibition [1]: 20%
SMILES: CCOC(=O)C1=C(c2ccccc2)N=C(C)/C(=C(/O)OC(C)(C)C)C1C#Cc1ccccc1 (centres undefined)

Displacement [4]: < 10%
inhibition [1]: 15%
SMILES: C=CCO/C(O)=C1\C(C)=NC(c2ccccc2)=C(C(=O)OCC)C1/C=C/c1ccc([N+](=O)[O-])cc1 (centres undefined)

Displacement [4]: < 10%
inhibition [1]: 17%
SMILES: CCO/C(O)=C1\C(C)=NC(c2ccccc2)=C(C(=O)OCc2ccc(C)cc2)C1C#Cc1ccccc1 (centres undefined)

inhibition [2]: 41%
Displacement [5]: < 10%
SMILES: CCOC(=O)C1=C(c2ccccc2)N=C(C)/C(=C(/O)OCC)C1C#Cc1cccc(C)c1 (centres undefined)

inhibition [1]: 36%
SMILES: CCOC(=O)C1=C(c2ccccc2)N=C(C)/C(=C(/O)OCC)C1c1cccs1 (centres undefined)

inhibition [1]: 25%
SMILES: CCOC(=O)C1=C(C)N=C(C)/C(=C(/O)OCC)C1c1cccs1 (centres undefined)

inhibition [2]: 16%
inhibition [1]: 13%
SMILES: CCO/C(O)=C1\C(C)=NC(c2ccccc2)=C(C(=O)OCc2ccccc2C)C1C#Cc1ccccc1 (centres undefined)

Displacement [4]: < 10%
inhibition [1]: 16%
SMILES: CCO/C(O)=C1\C(C)=NC(c2ccccc2)=C(C(=O)OCc2cccc(C)c2)C1C#Cc1ccccc1 (centres undefined)

inhibition [1]: 40%
SMILES: CCOC(=O)C1=C(c2ccccc2)N=C(C)/C(=C(/O)OCC)C1c1cccnc1 (centres undefined)

Displacement [5]: < 10%
SMILES: CCO/C(O)=C1\C(C)=NC(c2ccccc2)=C(C(=O)OCc2ccccc2)C1C#Cc1ccccc1 (centres undefined)

Displacement [5]: < 10%
SMILES: CCOC(=O)C1=C(c2ccccc2)N=C(C)/C(=C(/O)OCC)C1c1ccccc1 (centres undefined)

inhibition [1]: 25%
SMILES: CCOC(=O)C1=C(C(F)(F)F)N=C(C)/C(=C(/O)OCC)C1C#Cc1ccccc1 (centres undefined)

inhibition [1]: 18%
SMILES: CCO/C(O)=C1\C(C)=NC(c2ccccc2)=C(C(=O)OCC[Si](C)(C)C)C1C#Cc1ccccc1 (centres undefined)

Displacement [5]: < 10%
SMILES: CCOC(=O)C1=C(c2ccccc2)N=C(C)/C(=C(/O)OCC)C1c1cc2ccccc2o1 (centres undefined)

inhibition [1]: 45%
SMILES: CCOC(=O)C1=C(c2ccccc2)N=C(C)/C(=C(/O)OCC)C1c1ccco1 (centres undefined)

Selectivity ratio (Homo sapiens): 5.7
SMILES: CCOC(=O)C1=C(C)NC(C)=C(C(=O)OC)C1C#Cc1ccccc1 (centres undefined)

inhibition [1]: 26%
SMILES: CCOC(=O)C1=C(c2ccccc2)N=C(C)/C(=C(/O)OCC)C1/C=C/c1ccc(N)cc1 (centres undefined)

Ki (Adenosine receptor A2a): 5.15 µM
SMILES: CCOC(=O)C1=C(c2ccccc2)N=C(C)/C(=C(/O)SCC)C1C#Cc1ccccc1 (centres undefined)

Continued, compound first:

SMILES: CCOCN1C(C)=C(C(=O)OCC)C(C#Cc2ccccc2)C(C(=O)OCC[Si](C)(C)C)=C1c1ccccc1 (centres undefined)
inhibition [2]: 13%
inhibition [1]: 19%

SMILES: CCOC(=O)C1=C(C)N(COC)C(c2ccccc2)=C(C(=O)OCC[Si](C)(C)C)C1C#Cc1ccccc1 (centres undefined)
Displacement [4]: < 10%
inhibition [1]: 27%

SMILES: CCNC(=O)C1=C(c2ccccc2)N(COCC)C(C)=C(C(=O)OCC)C1C#Cc1ccccc1 (centres undefined)
inhibition [1]: 35%

SMILES: Cc1ccc(-c2oc3ccc(Cl)cc3c(=O)c2Cl)c(OC(C)C)c1
Ki (Adenosine receptor A2a): > 100 µM
Ki (Adenosine receptor A1): 100 µM

SMILES: CCO/C(O)=C1\C(C)=NC(c2ccccc2)=C(C(=O)OCCc2ccccc2)C1C#Cc1ccccc1 (centres undefined)
Displacement [4]: < 10%
Displacement [5]: < 10%

SMILES: COC(=O)C1=C2C=CN(C)C=C2c2nc(-c3ccccc3)nn2C1
Ki (Adenosine receptor A3): 0.013 µM

SMILES: CCO/C(O)=C1\C(C)=NC(c2ccccc2)=C(C(=O)OCc2ccc(C(F)(F)F)cc2)C1C#Cc1ccccc1 (centres undefined)
inhibition [2]: 32%
inhibition [1]: 15%

SMILES: CCO/C(O)=C1\C(C)=NC(c2ccccc2)=C(C(=O)OCc2ccc([N+](=O)[O-])cc2)C1C#Cc1ccccc1 (centres undefined)
inhibition [2]: 29%
Displacement [5]: < 10%

SMILES: CCO/C(O)=C1\C(C)=NC(c2ccccc2)=C(C(=O)OCc2cccc(I)c2)C1C#Cc1ccccc1 (centres undefined)
inhibition [2]: 14%
inhibition [1]: 19%

SMILES: CCNC(=O)C1=C(C)NC(c2ccccc2)=C(C(=O)OCC)C1C#Cc1ccccc1 (centres undefined)
inhibition [1]: 19%

SMILES: CCO/C(O)=C1\C(CC)=NC(c2ccccc2)=C(C(=O)OCc2ccccc2)C1C#Cc1ccccc1 (centres undefined)
inhibition [2]: 25%
Displacement [5]: < 10%

SMILES: CCOC(=O)C1=C(c2ccccc2)N=C2CCCC(O)=C2C1C#Cc1ccccc1 (centres undefined)
inhibition [1]: 22%

SMILES: CCCO/C(O)=C1\C(C)=NC(c2ccccc2)=C(C(=O)OCc2ccccc2)C1C#Cc1ccccc1 (centres undefined)
inhibition [2]: 21%
inhibition [1]: 16%

SMILES: CCO/C(O)=C1\C(C)=NC(c2ccccc2)=C(C(=O)OCc2ccc(C(=O)OCC(Cl)(Cl)Cl)cc2)C1C#Cc1ccccc1 (centres undefined)
inhibition [2]: 33%
inhibition [1]: 11%

SMILES: CCOCN1C(C)=C(C(=O)OCC)C(C#Cc2ccccc2)C(C(=O)O)=C1c1ccccc1 (centres undefined)
Ki (Adenosine receptor A1): 19.1 µM
inhibition [1]: 36%
Ki (Adenosine receptor A3): > 100 µM

SMILES: CCO/C(O)=C1\C(C)=NC(c2ccccc2)=C(C(=O)OCCCc2ccccc2)C1C#Cc1ccccc1 (centres undefined)
Displacement [4]: < 10%
Displacement [5]: < 10%

SMILES: CCO/C(O)=C1\C(C)=NC(c2ccccc2)=C(C(=O)OCc2cc([N+](=O)[O-])cc([N+](=O)[O-])c2)C1C#Cc1ccccc1 (centres undefined)
inhibition [2]: 20%
inhibition [1]: 40%

SMILES: CCO/C(O)=C1\C(C)=NC(c2ccccc2)=C(C(=O)OCc2cc(C(F)(F)F)cc(C(F)(F)F)c2)C1C#Cc1ccccc1 (centres undefined)
Displacement [4]: < 10%
inhibition [1]: 29%

SMILES: CCO/C(O)=C1\C(C)=NC(c2ccccc2)=C(C(=O)OCc2cccc([N+](=O)[O-])c2)C1C#Cc1ccccc1 (centres undefined)
inhibition [2]: 28.2%
Displacement [5]: < 10%

SMILES: CCOC(=O)C1=C(c2ccccc2)NC(C)=C(C(C)=O)C1C#Cc1ccccc1 (centres undefined)
inhibition [1]: 17%

SMILES: CCO/C(O)=C1\C(C)=NC(c2ccccc2)=C(C(=O)OCc2ccc(C(=O)NCCN)cc2)C1C#Cc1ccccc1 (centres undefined)
Displacement [6]: < 10%
inhibition [2]: 68%
inhibition [1]: 39%

— ChEMBL document CHEMBL1130115 (J Med Chem, 1997)
